Experimental data: paper PMC4804314 (Pharmacology Research & Perspectives, 2016)
Where two headings read alike, the source gives them in different places. Marks after values point to notes of the source that are not given here.

How the values were obtained:
[1] = Physicochemical properties
[2] = Quantitative tissue distribution; format: in vivo, mouse (NMRI); conditions: for dose found in the carcasses: 24 h postdose
In short: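 Male and female NMRI mice got i.v. [14C]-test compound, 2.5 mg/kg (n = 3/time), with tissues excised at 0.1, 0.5, 2, 8 and 24 h. Larger organs were homogenized and small tissues taken whole. Carcasses were included. Samples were dried at about 60°C for 12 h, combusted in a sample oxidizer and read by LSC.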

[3] = Metabolite profiling of mouse plasma, urine and feces by radio-HPLC; format: in vivo, mouse (NMRI); conditions: for dose excreted: NMRI, mouse
In short: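 Mouse samples after i.v. [14C]-test compound, 2.5 mg/kg. Plasma at 0.1 and 0.25 h was extracted twice with ethanol. Fecal precipitates were sonicated with ethanol at 40°C/2 h, and unextracted residue was combusted. Extracts ran on isocratic radio-HPLC: acetonitrile/0.05 mol/L ammonium acetate pH 4 (19/80, v/v), RP8e column, 1 mL/min, UV 230 nm plus radiodetector. Excreted radioactivity was given as % dose.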

[4] = Excretion of total radioactivity in mouse; format: in vivo, mouse (NMRI)
In short: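 Male and female NMRI mice got an i.v. bolus of [14C]-test compound, 2.5 mg/kg. Urine and feces were collected 0–8 h, 8–24 h, then every 24 h to 120 h. Urine from timed pooled samples (n = 3) was counted by LSC. Feces were homogenized in water with carboxymethylcellulose, and 1 g aliquots were dried at 60°C/12 h and combusted. Minced carcasses (0.5 g aliquots) and tail segments were combusted for residual radioactivity.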

[5] = Plasma pharmacokinetics in rabbit after i.v. infusion; format: in vivo, Chinchilla rabbit
In short: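 Chinchilla rabbits received a 4-h infusion into the ear vein at 50, 150 or 450 mg/kg/d. Plasma was sampled before and at 2, 4, 4.25, 4.5, 5, 7 and 10 h after infusion start.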

[6] = tested on: sandwich‐cultured mouse (NMRI) hepatocytes; assay: Hepatobiliary disposition in sandwich-cultured mouse hepatocytes; format: in vitro ADME; conditions: for BEI / CLbiliary / Intracellular concentration / Cellular accumulation Avg. / Total accumulation Avg.: 20 min; for Cellular accumulation Avg. / Total accumulation Avg.: mean ± SD of triplicate wells
[7] = tested on: sandwich‐cultured human hepatocytes; assay: Hepatobiliary disposition in sandwich-cultured human hepatocytes; format: in vitro ADME
In short: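 Sandwich-cultured human hepatocytes from three donor liver preparations, cultured 6 days. [14C]-test compound was applied at 10 and 250 μmol/L, with [3H]-taurocholate as transporter-function control and LDH release as cytotoxicity check. Radioactivity was read by LSC. Accumulation is mean ± SD of triplicate wells. BEI, CLbiliary, intracellular concentration and Cic/Cec were derived.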

[8] = tested on: human suspension hepatocytes; assay: Uptake into human suspension hepatocytes; format: in vitro ADME
In short: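 Cryopreserved human hepatocytes in suspension, transporter function verified by the supplier. Test compound was applied at 10 μmol/L, 250 μmol/L and 10 mmol/L for 1 to 30 or 90 min. Cells were separated from buffer by the oil-layer method, and drug in both compartments was quantified over time by LC/MS/MS. Nonspecific transporter inhibition used rifampicin 20 μmol/L, cyclosporine A 20 μmol/L and quinidine 100 μmol/L.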

[9] = tested on: sandwich‐cultured hepatocytes; assay: Cytotoxicity test with lactate dehydrogenase; format: cell-based; conditions: 250 μmol/L, up to 24 h
[10] = NADPH-dependent metabolism by mouse liver microsomes; format: in vitro ADME; conditions: mice, 10 and 100 µM, up to 6 h
[11] = NADPH-dependent metabolism by human liver microsomes; format: in vitro ADME; conditions: humans, 10 and 100 µM, up to 6 h
[12] = Distribution of radioactivity in pigmented mice; format: in vivo; conditions: eyes and skin
[13] = ref Becker et al. 2015, cited from earlier work
[14] = 10 μM, donor 1, 20 min, mean ± SD of triplicate wells
[15] = 10 μM, donor 2, 20 min, mean ± SD of triplicate wells
[16] = 10 μM, donor 3, 20 min, mean ± SD of triplicate wells
[17] = 10 μM, mean ± standard error of 3 donors, 20 min
[18] = 250 μM, donor 1, 20 min, mean ± SD of triplicate wells
[19] = 250 μM, donor 2, 20 min, mean ± SD of triplicate wells
[20] = 250 μM, donor 3, 20 min, mean ± SD of triplicate wells
[21] = 250 μM, mean ± standard error of 3 donors, 20 min
[22] = human, male, 0–144 h, n = 5, listed as [^14C]‐cilengitide

CC(C)[C@H]1C(=O)N[C@@H](CCCN=C(N)N)C(=O)NCC(=O)N[C@@H](CC(=O)O)C(=O)N[C@H](Cc2ccccc2)C(=O)N1C [cilengitide, cyclo‐(Asp‐D‐Phe‐N‐MeVal‐Arg‐Gly)]
solubility [1]: high
partition coefficient Po/w ([1]; octanol–water): 0.0096
dose found in the carcasses ([2]; female mice): 0.4 % of the dose
dose found in the carcasses ([2]; male mice): 0.8 % of the dose
concentrations in reproductive organs relative to plasma ([2]; mice, after 8 h): 6–14 times higher
dose excreted ([3]; female, feces): 66.2%
dose excreted ([3]; female, feces, iv, 2.5 mg/kg): 66%
dose excreted ([3]; female, urine, iv, 2.5 mg/kg): 28%
unchanged drug in feces (fecal/biliary secretion) ([3]; male mice): 87.2 % of the administered dose
dose excreted ([3]; male, feces, iv, 2.5 mg/kg): 87%
dose excreted ([3]; male, urine, iv, 2.5 mg/kg): 7%
extent of renal excretion [4]: 10%
level at 4 h ([5]; Chinchilla, rabbit, plasma, iv, 50 mg/kg): 34200 to 38500 ng/mL
clearance in comparison to hbf ([5]; female rabbits): ~15%
clearance ([5]; rabbit, in vivo): 8640 mL/day/kg
half-life ([5]; rabbit, in vivo, 450 mg/kg, apparent half‐life, rabbit, 450 mg/kg dose group): ~1 h
uptake into hepatocytes [6]: fairly robust
BEI ([6]; 10 μmol/L): 29.3%
CLbiliary ([6]; 10 μmol/L): 1010 mL/day/kg
Intracellular concentration ([6]; 10 μmol/L): 4.13 µM
Cellular accumulation Avg. ([6]; 10 μmol/L): 33.3 ± 1.4 pmol/mg
Total accumulation Avg. ([6]; 10 μmol/L): 47.1 ± 1.7 pmol/mg
BEI ([6]; 250 μmol/L): 43.3%
CLbiliary ([6]; 250 μmol/L): 3950 mL/day/kg
Intracellular concentration ([6]; 250 μmol/L): 219 µM
Cellular accumulation Avg. ([6]; 250 μmol/L): 1768 ± 14 pmol/mg
Total accumulation Avg. ([6]; 250 μmol/L): 3115 ± 32 pmol/mg
biliary efflux (BEI) ([6]; 10 and 250 μmol/L): 30–40%
intracellular concentration (Cic) ([6]; exposure 10 μmol/L): 4.13 µmol/L
intracellular concentration (Cic) ([6]; exposure 250 μmol/L): 219 µmol/L
biliary efflux (as determined by BEI and CLbil) [7]: negligible
BEI ([7]; 10 μM, donor 1, 20 min): 2.42%
CLbiliary ([7]; 10 μM, donor 1, 20 min): 7.2 mL/day/kg
Intracellular concentration ([7]; 10 μM, donor 1, 20 min): 1.70 µM
Cellular accumulation Avg. [7, 14]: 13.7 ± 1.8 pmol/mg
Total accumulation Avg. [7, 14]: 14.0 ± 1.5 pmol/mg
BEI ([7]; 10 μM, donor 2, 20 min): 2.30%
CLbiliary ([7]; 10 μM, donor 2, 20 min): 5.8 mL/day/kg
Intracellular concentration ([7]; 10 μM, donor 2, 20 min): 0.52 µM
Cellular accumulation Avg. [7, 15]: 4.17 ± 0.33 pmol/mg
Total accumulation Avg. [7, 15]: 4.27 ± 0.46 pmol/mg
BEI ([7]; 10 μM, donor 3, 20 min): 16.6%
CLbiliary ([7]; 10 μM, donor 3, 20 min): 18.7 mL/day/kg
Intracellular concentration ([7]; 10 μM, donor 3, 20 min): 0.56 µM
Cellular accumulation Avg. [7, 16]: 4.53 ± 0.38 pmol/mg
Total accumulation Avg. [7, 16]: 5.44 ± 3.31 pmol/mg
BEI [7, 17]: 7.12 ± 4.76%
CLbiliary [7, 17]: 10 ± 4.3 mL/day/kg
Cellular accumulation Avg. [7, 17]: 7.47 ± 3.12 pmol/mg
Intracellular concentration [7, 17]: 0.926 ± 0.386 µM
Total accumulation Avg. [7, 17]: 7.90 ± 3.07 pmol/mg
BEI ([7]; 250 μM, donor 1, 20 min): 20.4%
CLbiliary ([7]; 250 μM, donor 1, 20 min): 40.3 mL/day/kg
Intracellular concentration ([7]; 250 μM, donor 1, 20 min): 22.7 µM
Cellular accumulation Avg. [7, 18]: 183 ± 27 pmol/mg
Total accumulation Avg. [7, 18]: 230 ± 28 pmol/mg
BEI ([7]; 250 μM, donor 2, 20 min): 8.75%
CLbiliary ([7]; 250 μM, donor 2, 20 min): 7.2 mL/day/kg
Intracellular concentration ([7]; 250 μM, donor 2, 20 min): 10.4 µM
Cellular accumulation Avg. [7, 19]: 84.0 ± 12.1 pmol/mg
Total accumulation Avg. [7, 19]: 92.1 ± 5.7 pmol/mg
BEI ([7]; 250 μM, donor 3, 20 min): 15.6%
CLbiliary ([7]; 250 μM, donor 3, 20 min): 18.7 mL/day/kg
Intracellular concentration ([7]; 250 μM, donor 3, 20 min): 15.2 µM
Cellular accumulation Avg. [7, 20]: 122 ± 14 pmol/mg
Total accumulation Avg. [7, 20]: 145 ± 5.9 pmol/mg
BEI [7, 21]: 14.9 ± 3.4%
CLbiliary [7, 21]: 21.6 ± 10 mL/day/kg
Cellular accumulation Avg. [7, 21]: 130 ± 29 pmol/mg
Intracellular concentration [7, 21]: 16.1 ± 3.6 µM
Total accumulation Avg. [7, 21]: 156 ± 3 pmol/mg
biotransformation by HPLC analysis of supernatant and cell lysate ([7]; 250 μmol/L, 6 and 24 h): no indication for biotransformation
Intracellular concentration ([7]; exposure at 10 μmol/L): 0.926 ± 0.386 µM
Intracellular concentration ([7]; exposure at 250 μmol/L): 16.1 ± 3.6 µM
active uptake in human hepatocytes [8]: no active uptake
dependency of uptake on drug concentration ([8]; 10 μmol/L, 250 μmol/L and 10 mmol/L): no clear dependency on drug concentration
effect of inhibitor cocktail on distribution into hepatocytes ([8]; 20 μmol/L rifampicin, 20 μmol/L cyclosporine A, 100 μmol/L quinidine): no relevant inhibition
time after which distribution into hepatocytes was almost complete ([8]; human suspension hepatocytes): 1 to 4 min
uptake into human hepatocytes ([8]; suspension, 10 μmol/L, 250 μmol/L and 10 mmol/L): minor
cell toxicity (LDH in cell culture medium) [9]: does not cause cell toxicity
metabolism by liver microsomes [10]: poorly metabolized
metabolism by liver microsomes [11]: poorly metabolized
melanin binding [12]: no relevant melanin binding
dose recovered in urine as unchanged drug ([13]; human volunteers): 77.5%
Excretion of radioactivity in feces ([13]; human, male, 0–24 h, n = 5): ∼9.0 % dose
Excretion of radioactivity, total ([13]; human, male, 0–24 h, n = 5): ∼87 % dose
Excretion of radioactivity in feces ([13]; human, male, 0–144 h, n = 5): 15.5 % dose
Excretion of radioactivity in urine ([13]; human, male, 0–144 h, n = 5): 79 % dose
Excretion of radioactivity in feces [13, 22]: 15.5 ^d % dose
Excretion of radioactivity in urine [13, 22]: 79.0 ^d % dose
extent of renal excretion ([13]; human): ~ 80%
components found in human plasma and urine [13]: parent compound was the only component found
renal clearance compared with creatinine clearance of each subject [13]: below the creatinine clearance
